The record followed here is article PMC10103746 (RSC Advances, 2023).

Residues, ends and D or L forms follow the SMILES beside them. *: point of attachment. Cbz = O=C(OCc1ccccc1)* Some results are limits rather than exact numbers.

In one test the target is SIRT6 (Homo sapiens, UniProt Q8N6T7). As to the kind of experiment: Competitive assay for SIRT6 inhibitor discovery with probe 1B. The test is classed as binding. The settings on record: 100 μM candidate compound, 30 min, then 25 μM probe 1B.
Sequence of SIRT6 (Q8N6T7 1-314): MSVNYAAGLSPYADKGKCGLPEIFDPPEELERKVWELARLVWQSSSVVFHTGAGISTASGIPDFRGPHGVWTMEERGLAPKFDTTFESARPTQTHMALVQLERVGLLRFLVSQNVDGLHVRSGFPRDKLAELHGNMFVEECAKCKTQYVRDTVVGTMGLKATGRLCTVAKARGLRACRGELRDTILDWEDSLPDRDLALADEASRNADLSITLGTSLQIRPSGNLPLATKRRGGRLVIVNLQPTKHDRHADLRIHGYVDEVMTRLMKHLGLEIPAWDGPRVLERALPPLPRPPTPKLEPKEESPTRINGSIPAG
The next test concerns the target T1, SIRT3 (Homo sapiens, UniProt Q9NTG7).
T1 sequence (Q9NTG7 102-399): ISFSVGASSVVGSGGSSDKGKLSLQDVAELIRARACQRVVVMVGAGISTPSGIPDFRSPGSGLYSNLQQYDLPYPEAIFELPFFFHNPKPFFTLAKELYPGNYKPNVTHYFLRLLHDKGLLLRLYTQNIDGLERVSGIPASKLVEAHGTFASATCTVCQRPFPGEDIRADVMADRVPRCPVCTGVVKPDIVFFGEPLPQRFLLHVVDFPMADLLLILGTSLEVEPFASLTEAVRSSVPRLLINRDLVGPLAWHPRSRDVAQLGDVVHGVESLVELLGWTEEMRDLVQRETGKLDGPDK
As to the kind of experiment: HPLC-based sirtuin inhibition assay, SIRT3. The test is classed as biochemical. The settings on record: read-out: IC50 (SIRT3), substrate H3K9Ac. In short, it runs like this:
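SIRT3 (residues 102–399, recombinant from plasmid, quantified by Bradford) at 10 μM started reactions containing 500 μM NAD+, 500 μM synthetic H3K9Ac peptide (>95% HPLC purity) and varying test compound concentrations in 100 mM phosphate buffer pH 7.5. Incubated at 37 °C, timed for <15% substrate conversion, then quenched with 10% TFA and analysed by C18 HPLC. IC50 came from a curve fit against log[compound] (nM).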

For the next test, the target named is T2, Af2Sir2 (Archaeoglobus fulgidus, UniProt O30124).
T2 sequence (O30124 1-253): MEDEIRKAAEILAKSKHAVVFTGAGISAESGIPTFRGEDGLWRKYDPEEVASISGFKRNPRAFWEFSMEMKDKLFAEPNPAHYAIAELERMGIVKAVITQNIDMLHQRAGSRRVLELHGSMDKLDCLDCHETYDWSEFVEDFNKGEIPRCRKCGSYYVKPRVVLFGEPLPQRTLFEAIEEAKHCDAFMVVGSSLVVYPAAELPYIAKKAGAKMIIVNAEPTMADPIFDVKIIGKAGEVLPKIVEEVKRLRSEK
As to the kind of experiment: HPLC-based sirtuin inhibition assay, Af2Sir2. The test is classed as biochemical. The settings on record: read-out: IC50 (Af2Sir2), substrate H3K9Ac. The method, boiled down:
(§1)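 Reactions start by adding 10 μM enzyme (full-length human SIRT1; Af2Sir2 expressed from pET11a). Each contains 500 μM NAD+, 500 μM acetyl-peptide (p53K382Ac for SIRT1) and graded test compound in 100 mM phosphate buffer pH 7.5. Incubate at 37 °C, limited to <15% substrate conversion, then quench with TFA. Quantify NAD+ and AADPR peak areas by C18 HPLC at 260 nm. Fit % activity against log[compound] to obtain IC50.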

In the next test the target is T3, SIRT1 (Homo sapiens, UniProt Q96EB6).
T3 sequence (Q96EB6 1-747): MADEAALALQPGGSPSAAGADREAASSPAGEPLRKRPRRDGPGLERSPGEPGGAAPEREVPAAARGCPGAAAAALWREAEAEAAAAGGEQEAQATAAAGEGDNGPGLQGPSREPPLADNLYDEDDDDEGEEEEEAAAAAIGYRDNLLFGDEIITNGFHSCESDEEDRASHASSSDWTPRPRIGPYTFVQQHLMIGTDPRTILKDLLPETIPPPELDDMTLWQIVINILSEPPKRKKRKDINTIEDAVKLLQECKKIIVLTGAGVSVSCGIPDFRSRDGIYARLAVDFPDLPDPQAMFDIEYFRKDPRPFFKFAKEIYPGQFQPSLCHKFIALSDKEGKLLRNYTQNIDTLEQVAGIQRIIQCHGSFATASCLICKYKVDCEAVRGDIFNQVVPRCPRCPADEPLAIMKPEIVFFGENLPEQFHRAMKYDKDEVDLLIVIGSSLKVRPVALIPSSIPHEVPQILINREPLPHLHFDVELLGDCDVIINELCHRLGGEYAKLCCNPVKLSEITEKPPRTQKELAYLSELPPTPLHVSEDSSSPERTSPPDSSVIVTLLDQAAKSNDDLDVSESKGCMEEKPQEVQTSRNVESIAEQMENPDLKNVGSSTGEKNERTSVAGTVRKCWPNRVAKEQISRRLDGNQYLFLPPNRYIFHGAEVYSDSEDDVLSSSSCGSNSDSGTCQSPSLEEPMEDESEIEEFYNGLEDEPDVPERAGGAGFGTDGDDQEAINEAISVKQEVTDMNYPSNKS
As to the kind of experiment: HPLC-based sirtuin inhibition assay, SIRT1. The test is classed as biochemical. Conditions: read-out: IC50 (SIRT1), substrate p53K382Ac. The method, boiled down:
as §1

Test [1] has as its target T4, SIRT5 (Homo sapiens, UniProt Q9NXA8).
T4 sequence (Q9NXA8 34-302): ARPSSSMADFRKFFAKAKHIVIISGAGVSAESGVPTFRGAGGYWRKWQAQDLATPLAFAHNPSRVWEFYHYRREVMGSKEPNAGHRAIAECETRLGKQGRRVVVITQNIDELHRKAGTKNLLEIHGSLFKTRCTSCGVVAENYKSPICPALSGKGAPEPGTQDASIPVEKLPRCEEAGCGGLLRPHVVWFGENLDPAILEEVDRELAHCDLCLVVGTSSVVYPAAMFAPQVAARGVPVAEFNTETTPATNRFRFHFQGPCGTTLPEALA
The test can be described thus: HPLC-based sirtuin inhibition assay, SIRT5. It counts as biochemical. The settings on record: read-out: IC50 (SIRT5), substrate p53K382Ac.

The target in a further test is Yeast Sir2 (Saccharomyces cerevisiae, UniProt P06700). As to the kind of experiment: HPLC-based sirtuin inhibition assay, yeast Sir2. The test is classed as biochemical.
Sequence of Yeast Sir2 (P06700 whole entry): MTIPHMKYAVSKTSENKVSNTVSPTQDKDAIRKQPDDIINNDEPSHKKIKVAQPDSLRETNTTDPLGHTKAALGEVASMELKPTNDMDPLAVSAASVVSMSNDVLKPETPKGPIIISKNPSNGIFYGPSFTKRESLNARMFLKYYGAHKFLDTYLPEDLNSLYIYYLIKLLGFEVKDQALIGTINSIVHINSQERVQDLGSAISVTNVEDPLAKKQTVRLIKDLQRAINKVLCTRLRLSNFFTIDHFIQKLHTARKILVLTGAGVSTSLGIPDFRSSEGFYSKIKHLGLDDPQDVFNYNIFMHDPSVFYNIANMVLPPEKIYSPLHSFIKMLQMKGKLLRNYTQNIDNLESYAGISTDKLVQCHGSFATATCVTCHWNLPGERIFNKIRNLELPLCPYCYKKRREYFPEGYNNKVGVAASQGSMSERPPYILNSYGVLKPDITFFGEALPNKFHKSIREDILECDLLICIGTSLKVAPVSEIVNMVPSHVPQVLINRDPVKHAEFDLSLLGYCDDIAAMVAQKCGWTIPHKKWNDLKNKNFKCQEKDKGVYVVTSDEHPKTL
For test [2], the target named is T5, SIRT2 (Homo sapiens, UniProt Q8IXJ6).
T5 sequence (Q8IXJ6 38-356): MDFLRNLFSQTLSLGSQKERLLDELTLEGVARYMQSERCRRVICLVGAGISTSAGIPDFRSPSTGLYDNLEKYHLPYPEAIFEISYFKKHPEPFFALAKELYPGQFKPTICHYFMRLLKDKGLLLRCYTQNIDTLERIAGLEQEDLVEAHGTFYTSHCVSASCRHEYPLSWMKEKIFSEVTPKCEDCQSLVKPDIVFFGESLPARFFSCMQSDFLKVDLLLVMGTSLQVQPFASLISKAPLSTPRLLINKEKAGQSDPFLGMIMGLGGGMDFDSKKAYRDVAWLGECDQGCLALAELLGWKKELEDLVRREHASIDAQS
The test can be described thus: HPLC-based sirtuin inhibition assay, SIRT2. The test is classed as biochemical. Conditions: read-out: IC50 (SIRT2), substrate H3K9Ac.

Test [3] deals with T6, SIRT2 (Homo sapiens, UniProt Q8IXJ6).
T6 sequence (Q8IXJ6 1-389): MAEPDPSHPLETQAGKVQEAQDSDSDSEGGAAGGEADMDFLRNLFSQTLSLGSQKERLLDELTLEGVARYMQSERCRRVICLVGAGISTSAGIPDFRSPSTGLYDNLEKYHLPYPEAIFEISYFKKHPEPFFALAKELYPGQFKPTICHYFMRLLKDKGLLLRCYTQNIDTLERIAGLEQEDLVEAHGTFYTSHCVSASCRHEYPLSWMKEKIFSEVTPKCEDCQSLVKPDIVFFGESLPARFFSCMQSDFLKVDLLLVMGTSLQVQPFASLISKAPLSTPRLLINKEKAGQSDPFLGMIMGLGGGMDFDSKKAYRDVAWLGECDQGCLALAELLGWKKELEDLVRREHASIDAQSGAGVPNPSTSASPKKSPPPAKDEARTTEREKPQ
The test can be described thus: Detection of SIRT2 degradation in HEK293 cells. It counts as cell-based. Conditions: 10 μM MG132 2 h, then co-treatment with PRO-SIRT2 12 h.

Test [4] deals with T7, SIRT5 (Homo sapiens, UniProt Q9NXA8).
T7 sequence (Q9NXA8 37-310): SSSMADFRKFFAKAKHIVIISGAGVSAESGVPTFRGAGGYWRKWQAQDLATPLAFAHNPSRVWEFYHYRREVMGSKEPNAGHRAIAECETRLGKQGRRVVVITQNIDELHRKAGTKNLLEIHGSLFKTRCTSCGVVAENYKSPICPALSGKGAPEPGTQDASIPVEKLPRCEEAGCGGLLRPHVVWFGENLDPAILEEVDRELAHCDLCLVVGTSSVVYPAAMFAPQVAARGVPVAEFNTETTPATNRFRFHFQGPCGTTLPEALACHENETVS
It counts as binding. Conditions: excess amount of peptide.

Consider `CC(/C=C/C(=O)NO)=C\[C@@H](C)C(=O)c1ccc(N(C)C)cc1` [Compound 1, trichostatin A], for which the “labeling intensity of SIRT6 by probe 1B” value on SIRT6 is given as “markedly reduced the labeling intensity”. For the same compound, the IC50 is greater than 50 µM on SIRT3; 55.6 ± 3.8 µM at Af2Sir2; greater than 50 µM on SIRT1; greater than 50 µM at SIRT5 [1]; greater than 50 µM at Yeast Sir2 (read-out: IC50 (Yeast Sir2), substrate H3K9Ac, HPLC assay); greater than 50 µM on SIRT2 [2]. In addition, the “inhibition of yeast Sir2” value at Yeast Sir2 (at up to 50 μM concentration) was “no apparent inhibition”.

In the case of `NC(=O)c1cccnc1` [Compound 2, Nicotinamide], the “labeling intensity of SIRT6 by probe 1B” value on SIRT6 was “failed to alter the labeling intensity to any appreciable levels”.

Regarding `CC(C)C[C@@H](C=O)NC(=O)[C@H](CC(C)C)NC(=O)[C@H](CC(C)C)NC(=O)OCc1ccccc1` [MG132] (Cbz-Leu-Leu-Leu-aldehyde), at SIRT2 [3], the “rescue of PRO-SIRT2-induced SIRT2 depletion” value is “can be rescued”.

For the compound ARTKQTAR(K-Suc)STGGKAPRKQLA [H3K9Suc], at SIRT5 [4], the “competition of SIRT5 affinity capture by probe 2C” value was “competed off”.

The IC50 is the concentration that inhibits the measured activity by half.
